hERG protect = hERG rescue from dofetilide block, primary screen, cell-based, CHO-hERG, FluxOR thallium flux, dofetilide IC70; Voltage-gated inwardly rectifying potassium channel KCNH2 (Homo sapiens), Q12809; dofetilide IC70 present; activation (rescue from dofetilide block), less the hit threshold, % at 10 µM; actives 0.51% (n = 310,000); AID 1511, 2009;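 active means activation above the mean of controls blocked by dofetilide plus 5 SD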;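 further: thallium influx through hERG after potassium depolarization seen as dye fluorescence rise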
KCNQ1 act = potentiators or activators of KCNQ1 channel, primary screen, cell-based, thallium flux, high-throughput. Potassium voltage-gated channel subfamily KQT member 1 (Homo sapiens), P51787. CHO-K1 KCNQ1, thallium flux FluxOR fluorescence; stronger effect = higher value. B-score at 10 µM. actives 0.35% (n = 310,000). AID 2648, 2010;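 active means fluorescence ratio B-score, a plate-corrected score, at least three library SD, with initial intensity B-score within 5 SD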
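Test system: CHO-K1 cells stably expressing KCNQ1 / Medium: assay buffer / Also added: depolarizing K+/Tl+ stimulus, K2SO4 and Tl2SO4 each 12.5 mM in 5x stock / Incubation: 90 min dye loading and 20 min compound exposure, both at room temperature / Signal: thallium influx via FluxOR fluorescence, kinetic imaging / Evaluation: B score of baseline-normalized fluorescence ratio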
KCNQ1 block = inhibitors of human KCNQ1 channel, primary screen, cell-based, thallium flux, high-throughput | Potassium voltage-gated channel subfamily KQT member 1 (Homo sapiens), P51787 | CHO-K1 KCNQ1, FluxOR thallium flux fluorescence; stronger effect = higher value | B-score at 10 µM | actives 1.3% (n = 310,000);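 active means compounds whose thallium flux B-score, printed positive for inhibition, exceeds three library SD while starting fluorescence stays within three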;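 further: channel opened by potassium depolarization with thallium stimulus after 20 min compound exposure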
KCNK9 block = KCNK9 potassium channel inhibitors, primary screen, HEK293 cells, thallium flux; FluxOR thallium flux fluorescence; stronger effect = lower value; Potassium channel subfamily K member 9 (Homo sapiens), Q9NPC2; actives 1.2% (n = 310,000); B-score at 10 µM; AID 488922, 2010;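 active means ratio B-score over 3 SD below the library mean, with starting fluorescence within 5 SD of its mean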;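 further: negative B-score means less thallium flux so channel inhibition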
Kir21 inh = inhibitors of mouse Kir2.1 inward-rectifier potassium channel; Inward rectifier potassium channel 2 (Mus musculus), P35561; HEK293-Kir2.1, FluxOR thallium flux fluorescence; stronger effect = lower value; B-score at 10 µM; actives 0.85% (n = 310,000); AID 1672, 2009;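 active means fluorescence ratio B-score at or below minus 3 SD of library scores, with starting-brightness B-score within 2 SD, cut at about -4.2 in these data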;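 further: channel flux triggered by added potassium and thallium sulfate stimulus; B-score of peak minus minimum fluorescence over baseline after thallium stimulus; more negative B-score means stronger Kir2.1 block with less thallium influx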
KCNK3 block = human KCNK3 channel inhibitors, primary screen, CHO cells, FluxOR thallium flux, B-score | actives 0.84% (n = 340,000) | FluxOR fluorescence; stronger effect = lower value | Potassium channel subfamily K member 3 (Homo sapiens), O14649 | B-score at 10 µM | AID 602410, 2012;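 active means B-score under library mean minus 4 SD, starting fluorescence ratio at most library mean plus 5 SD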;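 further: more negative B-score means stronger inhibition of thallium flux through KCNK3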
KCNQ1 block val = KCNQ1 potassium channel inhibitors, confirmation, cell-based, Tl flux, duplicate; shares compounds with KCNQ1 block; KCNQ1 cell line, FluxOR thallium flux fluorescence; inhibition, % at 10 µM; actives 93% (n = 1,600);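 active means primary screen active, with duplicate mean exceeding buffer control mean plus 3 SD of buffer wells, cut at about 28% in these data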;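 further: 0% = buffer control ratio and 100% = XE991 inhibitor control ratio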
CHO Tl flux = thallium flux effects in parental CHO cells, counter-screen for KCNQ1 inhibitor project, cell-based, Tl flux | AID 588366, 2011 | parental CHO-K1, FluxOR thallium flux fluorescence ratio; stronger effect = lower value; zero means no signal rise above baseline | actives 21% (n = 1,600) | fluorescence ratio (Tl flux) at 10 µM | shares compounds with KCNQ1 block;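 active means mean of duplicate thallium-flux fluorescence ratios in parental host cells more than 5 SD below the buffer control mean, cut at about 0.38 in these data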;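 further: ratio is peak minus minimum fluorescence divided by baseline fluorescence; actives read low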
KCNQ1 ephys val = KCNQ1 channel inhibitors, confirmation, orthogonal assay, cell-based, automated electrophysiology; shares compounds with KCNQ1 block; KCNQ1-CHO cells, automated patch clamp current; calls only at 10 µM; actives 20% (n = 490); AID 624120, 2012;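 active means KCNQ1 current drop exceeding 3 SD of negative control wells, seen in both duplicate runs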;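 further: steady state current during a 2 s step from -80 to +40 mV; negative values mean current inhibition and positive values mean potentiation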
KCNQ2 spec = KCNQ2 channel inhibition, selectivity assay for KCNQ1 inhibitor project, cell-based; shares compounds with KCNQ1 block; KCNQ2 cells, FluxOR thallium flux fluorescence; inhibition, % at 10 µM; actives 71% (n = 1,600);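 active means mean percent inhibition of the KCNQ2 thallium signal more than 5 SD above the buffer-only control wells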;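 further: KCNQ2 expressed in CHO cells; 0% = buffer control wells and 100% = XE-991 inhibitor control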
KCNQ1 KCNE1 spec = KCNQ1/KCNE1 channel inhibition, selectivity assay for KCNQ1 inhibitor project, CHO-K1 cells, thallium flux, FluxOR | shares compounds with KCNQ1 block | FluxOR thallium flux fluorescence | inhibition, % at 10 µM | actives 77% (n = 1,600);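 active means mean percent inhibition of duplicate wells above the buffer-only control mean plus 3 SD of those controls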;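 further: 0% = buffer only wells and 100% = XE-991 inhibitor control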
Target sequence (P51787 whole entry, looked up): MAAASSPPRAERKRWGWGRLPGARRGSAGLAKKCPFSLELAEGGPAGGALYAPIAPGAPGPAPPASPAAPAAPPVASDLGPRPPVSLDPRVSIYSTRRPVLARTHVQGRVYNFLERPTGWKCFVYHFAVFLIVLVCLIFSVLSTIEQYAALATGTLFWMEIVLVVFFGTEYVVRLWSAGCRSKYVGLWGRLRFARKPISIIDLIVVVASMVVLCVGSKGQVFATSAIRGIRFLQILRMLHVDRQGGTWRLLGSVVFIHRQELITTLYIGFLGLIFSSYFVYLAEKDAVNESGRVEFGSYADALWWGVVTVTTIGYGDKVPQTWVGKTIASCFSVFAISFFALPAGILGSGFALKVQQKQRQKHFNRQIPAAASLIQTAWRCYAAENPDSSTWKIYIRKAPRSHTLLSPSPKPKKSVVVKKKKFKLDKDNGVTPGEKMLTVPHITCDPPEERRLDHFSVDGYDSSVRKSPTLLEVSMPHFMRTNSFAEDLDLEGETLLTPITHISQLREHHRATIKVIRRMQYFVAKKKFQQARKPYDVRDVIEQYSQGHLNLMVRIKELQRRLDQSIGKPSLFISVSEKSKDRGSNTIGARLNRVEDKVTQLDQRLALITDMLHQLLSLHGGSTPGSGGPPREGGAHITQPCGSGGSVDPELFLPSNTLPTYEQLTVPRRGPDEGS
KCNK9 inh conf = KCNK9 potassium channel inhibitors, confirmation, HEK293 cells, thallium flux, duplicate; FluxOR thallium flux fluorescence; actives 43% (n = 4,900); shares compounds with KCNK9 block; inhibition, % at 10 µM; AID 492992, 2010;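 active means thallium signal inhibited by more than 5 SD of the compound-free buffer control wells, on both duplicate plates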;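 further: 0% = assay buffer control wells without compound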
Kir21 sel = mouse Kir2.1 channel inhibition, confirmation, selectivity assay for KCNK9 modulator project, cell-based, HEK293, thallium flux. shares compounds with KCNK9 block. Kir2.1 cells, FluxOR thallium flux fluorescence. inhibition, % at 10 µM. actives 4% (n = 4,900);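 active means thallium signal drop more than 5 SD beyond the mean of the no-compound control wells, seen in both duplicate plates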;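 further: signal is fluorescence rise after thallium addition divided by baseline fluorescence; plate controls were assay buffer only for no effect and full block by chlorpromazine control for full effect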
KCNK9 uninduced = thallium flux in non-induced HEK293 cells, confirmation, counter-screen for KCNK9 inhibitor project, cell-based, second counter screen, non-induced KCNK9-HEK293; shares compounds with KCNK9 block; FluxOR thallium flux; actives 40% (n = 4,900); inhibition, % at 10 µM;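 active means thallium signal drop beyond 5 SD of the untreated control mean, on both duplicate plates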;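 further: plate controls were buffer only IC0 wells for no effect and SID17386958 at its maximal inhibitory level for full effect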
KCNK3 inh conf = retest of human KCNK3 channel inhibitors, confirmation, CHO cells, FluxOR thallium flux, triplicate; ratio percent of control, % at 10 µM; AID 651638, 2012; FluxOR fluorescence; 0% buffer, 100% carvedilol maximal block; actives 99% (n = 2,400); shares compounds with KCNK3 block;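 active means ratio percent of control, averaged over triplicates, above buffer control mean plus 5 SD, cut at about 64% in these data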;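 further: ratio is the fluorescence rise from min to max over baseline after thallium stimulus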
KCNK3 noninduced = thallium flux inhibition in non-induced cells, primary screen, counter-screen for KCNK3 inhibitor project, cell-based, non-induced KCNK3 line, FluxOR thallium, triplicate. shares compounds with KCNK3 block. thallium flux ratio (lower = more inhibition) at 10 µM. AID 651747, 2012. actives 40% (n = 2,400). non-induced KCNK3 parental cells; stronger effect = lower value;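 active means thallium flux ratio, averaged over three wells, more than 5 SD below the buffer control mean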;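 further: host cells are CHO cells without KCNK3 induction; ratio is peak minus trough fluorescence over baseline then normalized to buffer controls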
The depositor's hits bear a star; i = inactive; . = no result shown; + = active, no number. Hits are enriched below; roughly 3.7% of the tested compounds scored in any of these assays.

SMILES	hERG protect	KCNQ1 act	KCNQ1 block	KCNK9 block	Kir21 inh	KCNK3 block	KCNQ1 block val	CHO Tl flux	KCNQ2 spec	KCNQ1 KCNE1 spec	KCNK3 inh conf	KCNK3 noninduced	others
CCc1nc(N2CCN(Cc3ccc4c(c3)OCO4)CC2)c2oc3ccccc3c2n1	-17	i	9*	i	-0.69	-9*	128*	0.41	105%*	179%*	109*	0.14*	KCNQ1 ephys val=i
Cc1ccc(C(c2ccc(C)o2)c2cccc([N+](=O)[O-])c2O)o1	-18	i	i	-11*	-1.5	-9.8*	.	.	.	.	114*	0.15*	KCNK9 inh conf=26%*;Kir21 sel=i;KCNK9 uninduced=i
Cc1nc2ccccc2c2c1CC(C(C)(Cl)Br)O2 (configuration not stated)	-26	i	6*	i	-0.94	-9.6*	106*	0.48	80%*	i	127*	i	KCNQ1 ephys val=+
Cc1ccc2c(c1)N(C(=O)CCC(=O)NCc1ccccc1)CC(C)O2 (configuration not stated)	-4	i	i	i	0.24	i	.	.	.	.	.	.
O=C(Nc1ccncc1)c1ccc(Cl)c(S(=O)(=O)N2CCc3ccccc32)c1	-28	i	10*	i	-0.83	-10*	134*	0.29*	94%*	134%*	136*	0.16*
CC(=O)Nc1ccc(NC(=O)CN2CCN(c3cccc(C(F)(F)F)c3)CC2)cc1	-8	i	i	i	-0.5	i	.	.	.	.	.	.
COc1cccc(CN2c3ccc(Br)cc3C(=O)CS2(=O)=O)c1	.	.	.	.	.	i	.	.	.	.	.	.
COc1ccc(C2=CN3CCCCC3CC2=O)cc1OC (configuration not stated)	.	.	.	.	.	i	.	.	.	.	.	.
Cc1ccccc1OCC(O)Cn1c(=N)n(Cc2ccccc2)c2ccccc21 (configuration not stated)	-26	i	12*	i	-12*	-12*	130*	0.41	99%*	i	125*	i	KCNQ1 ephys val=i
CC(Cc1cccs1)NC(=O)Nc1cccc(Cl)c1 (configuration not stated)	-7	i	9*	-18*	0.77	-11*	127*	0.54	i	71%*	109*	i	KCNQ1 ephys val=+;KCNK9 inh conf=53%*;Kir21 sel=i;KCNK9 uninduced=32%*
CSc1cccc(NC(N)=O)c1	-10	i	i	i	-0.32	i	.	.	.	.	.	.
CCC(C)c1ccc(NC(=S)NCc2cccs2)cc1 (configuration not stated)	-12	i	7*	i	-1.5	-9.5*	90*	0.51	61%*	95%*	111*	i	KCNQ1 ephys val=+
O=C(N/N=C/c1cccnc1)c1cc(Br)ccc1O	-2	i	i	i	-0.84	i	.	.	.	.	.	.
Cc1cc(OCC(=O)NC(C)(C)C)ccc1Cl	-4	i	i	i	-0.71	i	.	.	.	.	.	.
COc1ccc(NC(=O)C23CC4CC(C2)CC(c2ccc(C)cc2)(C4)C3)cc1	-12	i	i	i	0.02	i	.	.	.	.	.	.	KCNK9 inh conf=i;Kir21 sel=i;KCNK9 uninduced=i
CC(C)c1nc(N2CCN(C(=O)c3ccccc3)CC2)c(C#N)c2c1COC(C)(C)C2	-12	i	i	i	-0.31	i	.	.	.	.	.	.	KCNK9 inh conf=i;Kir21 sel=i;KCNK9 uninduced=i
Cc1cc(C)cc(-n2c(C)cc(/C=N/NC(=O)CSc3ncccn3)c2C)c1	-12	i	i	-14*	-2.6	-11*	.	.	.	.	94*	i	KCNK9 inh conf=60%*;Kir21 sel=i;KCNK9 uninduced=32%*
CCOc1ccc(N(C)S(=O)(=O)c2cc(-c3cc(C)no3)ccc2CC)cc1	-5	i	13*	-7.8*	1.2	-13*	98*	0.36*	118%*	138%*	123*	0.14*
CC(C)(CN1CCN(C(c2ccccc2)c2ccccc2)CC1)NS(=O)(=O)c1ccccc1	-2	i	6*	-9.6*	-0.16	i	106*	0.44	i	116%*	103*	0.16*	KCNQ1 ephys val=i;KCNK9 inh conf=40%*;Kir21 sel=i;KCNK9 uninduced=47%*
O=C(CSc1nnnn1C1CC1)Nc1ccc(S(=O)(=O)N2CCOCC2)cc1	.	.	.	.	.	i	.	.	.	.	.	.
